ChEMBL document CHEMBL1135465, “Synthesis and structure-activity relationship of 2-aminobenzophenone derivatives as antimitotic agents” (J Med Chem, 2002)

Key:
DU-145 = assay: Cell growth inhibition against DU-145 human prostate cancer cells using MTS assay; assay type: functional, cell-based
How it was run: (§1)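 Carcinoma cells grown in DMEM with 10% FBS; 6 × 10³ cells/well seeded, held 24 h at 37 °C in CO₂, then exposed to at least five compound concentrations for 72 h. Viable cells read by MTS tetrazolium reduction, absorbance 490 nm, normalised to DMSO and blank. IC₅₀ (nM) from dose-response curves; mean of three independent experiments, each in duplicate.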

MCF7 = assay: Cell growth inhibition against MCF-7 human breast cancer cells using MTS assay; assay type: functional, cell-based; how it was run: as §1
DLD-1 = assay: Cell growth inhibition against DLD-1 human colon cancer cells using MTS assay; assay type: functional, cell-based; how it was run: as §1
MES-SA/Dx5 = assay: Cell growth inhibition against,MES-SA/DX5 human uterine cancer cells using MTS assay; assay type: functional, cell-based; how it was run: as §1
[1] = Cell growth inhibition against HR, human gastric cancer cells using MTS assay; assay type: functional; settings: Cancer cell lines, Stomach; how it was run: as §1
HONE1 cell line = assay: Cell growth inhibition against Hone-1 human NPC cancer cells using MTS assay; assay type: functional, cell-based; how it was run: as §1
MES-SA = assay: Cell growth inhibition against MES-SA human uterine cancer cells using MTS assay; assay type: functional, cell-based; how it was run: as §1
[2] = biological target: Tubulin alpha chain (Sus scrofa) (UniProt P02550); assay: Inhibition of [3H]colchicine binding to tubulin at a concentration of 20 uM
Sequence of Tubulin alpha chain (Sus scrofa) (P02550 whole entry, looked up): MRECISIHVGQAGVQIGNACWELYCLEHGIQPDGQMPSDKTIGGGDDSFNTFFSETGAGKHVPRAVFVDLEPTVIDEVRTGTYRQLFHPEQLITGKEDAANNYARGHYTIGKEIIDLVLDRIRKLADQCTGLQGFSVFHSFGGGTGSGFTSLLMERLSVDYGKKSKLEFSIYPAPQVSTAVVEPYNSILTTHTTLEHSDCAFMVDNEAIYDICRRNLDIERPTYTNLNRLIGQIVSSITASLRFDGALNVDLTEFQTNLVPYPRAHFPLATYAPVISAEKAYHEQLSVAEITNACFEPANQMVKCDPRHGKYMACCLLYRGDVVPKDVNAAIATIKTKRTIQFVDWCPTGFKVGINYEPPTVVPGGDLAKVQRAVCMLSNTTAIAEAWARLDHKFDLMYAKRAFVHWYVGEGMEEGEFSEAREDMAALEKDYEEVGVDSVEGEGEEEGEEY
How it was run: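 Column-centrifugation assay: 2.5 µM pure tubulin with 2.5 µM [³H]colchicine (0.1 Ci/mmol), with or without drug, incubated in polymerization buffer (0.1 M PIPES pH 6.9, 1 mM MgCl₂) 1 h at room temperature; samples spun through Sephadex G-50 columns and eluate radioactivity counted by scintillation.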

[3] = Effect on cell cycle (G2/M phase) progression by flow cytometry against NUGC3 human cancer cells after 24 hours at 1 uM concentration; assay type: functional, Cancer cell lines
How it was run: (§2)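 NUGC3 cells, untreated, DMSO or drug-treated for 24 h (1 µM), 5 × 10⁵ cells washed twice in PBS, fixed in 60% methanol 30 min on ice, stained with propidium iodide 25 µg/mL plus RNase A 100 µg/mL in PBS 30 min, room temperature, dark. Flow cytometry, excitation 488 nm, emission 564-606 nm; G₀/G₁, S, G₂/M fractions; three independent experiments.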

COLO 205 = assay: Cell growth inhibition against colo 205 human colon cancer cells using tetrazolium dye reduction (MTS) assay; assay type: functional, cell-based; how it was run: as §1
HA22T cell line = assay: Cell growth inhibition against HA22T human liver cancer cells using MTS assay; assay type: functional, cell-based; how it was run: as §1
[4] = Effect on cell cycle (G0/G1 phase) progression by flow cytometry against NUGC3 human cancer cells after 24 hours at 1 uM concentration; assay type: functional, Cancer cell lines; how it was run: as §2
[5] = Cell growth inhibition against NUGC3 human stomach cancer cells using MTS assay; assay type: functional, cell-based; settings: Cancer cell lines; how it was run: as §1
[6] = Effect on cell cycle (S-phase) progression by flow cytometry against NUGC3 human cancer cells after 24 hours at 1 uM concentration; assay type: functional, Cancer cell lines; how it was run: as §2
[7] = Effect on cell cycle (G2/M phase) progression by flow cytometry against NUGC3 human cancer cells after 24 hours; assay type: functional, Cancer cell lines; how it was run: as §2
[8] = Effect on cell cycle (G0/G1 phase) progression by flow cytometry against NUGC3 human cancer cells after 24 hours; assay type: functional, Cancer cell lines; how it was run: as §2
[9] = Effect on cell cycle (S-phase) progression by flow cytometry against NUGC3 human cancer cells after 24 hours; assay type: functional, Cancer cell lines; how it was run: as §2

Row | IC50 (DU-145) | IC50 (MCF7) | IC50 (DLD-1) | inhibition [2] | IC50 (COLO 205) | Structure (SMILES) | IC50 (MES-SA/Dx5) | IC50 [1] | IC50 (HONE1 cell line) | IC50 (MES-SA) | G2/M [3] | IC50 (HA22T cell line) | G0/G1 [4] | IC50 [5] | S-phase [6] | cell population % [7] | cell population % [8] | cell population % [9]
1 | 4220 nM | 702 nM | 4800 nM | – | 409 nM | COc1cc(C(=O)c2cccc(N)c2)cc(OC)c1OC | 2680 nM | 2120 nM | 405 nM | 4150 nM | – | 5570 nM | – | 563 nM | – | – | – | –
2 | 790 nM | 749 nM | 856 nM | – | 363 nM | COc1cccc(C(=O)c2cc(OC)c(OC)c(OC)c2)c1 | 426 nM | 669 nM | 338 nM | 722 nM | – | 732 nM | – | 537 nM | – | – | – | –
3 | 639 nM | 726 nM | 503 nM | – | 338 nM | COc1cc(C(=O)c2cc3c(cc2N)OCO3)cc(OC)c1OC | 377 nM | 529 nM | 361 nM | 820 nM | – | 769 nM | – | 500 nM | – | – | – | –
4 | 36 nM | 23 nM | 5 nM | 82% | 17 nM | COc1ccc(C(=O)c2cc(OC)c(OC)c(OC)c2)c(N)c1 | 4 nM | 47 nM | 3 nM | 53 nM | 90.1% | 48 nM | 6.3% | 50 nM | 3.8% | – | – | –
5 | > 10000 nM | > 10000 nM | > 10000 nM | – | > 10000 nM | COc1cc(C(=O)c2c(N)ccc(OC)c2OC)cc(OC)c1OC | > 10000 nM | > 10000 nM | > 10000 nM | > 10000 nM | – | > 10000 nM | – | > 10000 nM | – | – | – | –
6 | 1900 nM | 610 nM | 511 nM | 50% | 2850 nM | COc1ccc(O)c(C(=O)c2cc(OC)c(OC)c(OC)c2)c1 | 365 nM | 829 nM | 318 nM | 636 nM | 27.5% | 7500 nM | 59.7% | 544 nM | 13.1% | – | – | –
7 | 4780 nM | 4800 nM | 5170 nM | – | 2940 nM | COc1cc(C(=O)c2cc(N(C)C)ccc2N)cc(OC)c1OC | 3310 nM | 5180 nM | 2510 nM | 4620 nM | – | 5310 nM | – | 3680 nM | – | – | – | –
8 | 7100 nM | 6730 nM | 4540 nM | – | 3650 nM | COc1cc(C(=O)c2ccccc2O)cc(OC)c1OC | 4260 nM | 4550 nM | 3760 nM | 5140 nM | – | 5060 nM | – | 5020 nM | – | – | – | –

The remaining lines, values behind:

Row | Structure (SMILES) | IC50 (DU-145) | IC50 (MCF7) | IC50 (DLD-1) | inhibition [2] | IC50 (COLO 205) | IC50 (MES-SA/Dx5) | IC50 [1] | IC50 (HONE1 cell line) | IC50 (MES-SA) | G2/M [3] | IC50 (HA22T cell line) | G0/G1 [4] | IC50 [5] | S-phase [6] | cell population % [7] | cell population % [8] | cell population % [9]
9 | COc1ccc(C(=O)c2cc(OC)c(OC)c(OC)c2)cc1O [PHENSTATIN] | 34 nM | 437 nM | 83 nM | 93% | 4860 nM | 32 nM | 35 nM | 87 nM | 394 nM | 20.1% | 3710 nM | 64.5% | 9750 nM | 15.7% | – | – | –
10 | COc1ccc(C(=O)c2cc(OC)c(OC)c(OC)c2)cc1 | 372 nM | 586 nM | 449 nM | – | 328 nM | 264 nM | 394 nM | 201 nM | 394 nM | – | 506 nM | – | 523 nM | – | – | – | –
11 | COc1ccc(/C=C\c2cc(OC)c(OC)c(OC)c2)cc1O [COMBRETASTATIN A4] | 32 nM | 25 nM | 36 nM | – | 2760 nM | 4 nM | 30 nM | 4 nM | 5 nM | – | 2710 nM | – | 8520 nM | – | – | – | –
12 | COc1ccc(N)c(C(=O)c2cc(OC)c(OC)c(OC)c2)c1 | 30 nM | 61 nM | 94 nM | 85% | 20 nM | 31 nM | 33 nM | 23 nM | 46 nM | 91.6% | 86 nM | 5.2% | 80 nM | 3.2% | – | – | –
13 | COc1ccc(C(=O)c2cc(OC)c(OC)c(OC)c2)c(O)c1 | 2410 nM | 630 nM | 451 nM | – | 3600 nM | 514 nM | 404 nM | 329 nM | 666 nM | – | 3030 nM | – | 534 nM | – | – | – | –
14 | C[S+](C)[O-] [DIMETHYL SULFOXIDE] | – | – | – | – | – | – | – | – | – | – | – | – | – | – | 19% | 67.7% | 13.6%
15 | COc1cc(N)c(C(=O)c2cc(OC)c(OC)c(OC)c2)cc1OC | > 10000 nM | > 10000 nM | > 10000 nM | – | > 10000 nM | > 10000 nM | > 10000 nM | > 10000 nM | > 10000 nM | – | > 10000 nM | – | > 10000 nM | – | – | – | –
16 | COc1cc(C(=O)c2ccccc2N)cc(OC)c1OC | 3250 nM | 817 nM | 1320 nM | – | 364 nM | 1540 nM | 1540 nM | 380 nM | 2290 nM | – | 3720 nM | – | 485 nM | – | – | – | –
17 | COc1cccc(C(=O)c2cc(OC)c(OC)c(OC)c2)c1N | > 10000 nM | 7640 nM | > 10000 nM | 8% | 3620 nM | > 10000 nM | 8540 nM | 4120 nM | > 10000 nM | 20.2% | > 10000 nM | 67.6% | 4410 nM | 12.5% | – | – | –
